Test results: ChEMBL document CHEMBL4513216, “Probing the Open Global Health Chemical Diversity Library for Multistage-Active Starting Points for Next-Generation Antimalarials” (ACS Infect Dis, 2020)

assay: Toxicity liver stage against HepG2, at 10uM; format: cell-based; design: test concentration 10 uM, cell line HepG2-A16-CD81EGFP; conditions: human, HepG2-A16-CD81EGFP cells; read-out: INHIBITION
How it was run: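 Uninfected HepG2-A16-CD81EGFP cells, 3 × 10^3 per well, 1536-well, plated on prespotted compound at 10 μM final, parasite-free screening media added to match infected plates; puromycin 10 μM positive, DMSO 0.5% negative; run in parallel with 48 h PbLuc assay at 37 °C, 5% CO2; viability by CellTiter-Glo luminescence, normalized to controls.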

Row | Compound | cytotoxicity at 10 µM
1 | CC1=C[C@@H](CN2CCC(O)CC2)[C@H](C(C)C)C[C@H]1Cc1nnc(C)o1 | 0.788%
2 | CC(=O)N1CC[C@H](c2nc3cc(C)ccc3o2)C1 | -4.13%
3 | Cc1c(C2CC(=O)Nc3c2cnn3C(C)C)cnn1C (stereo not given) | -6.72%
4 | Cc1cc(C(=O)N2CCN(c3nc4c(C)cccc4s3)CC2)no1 | 12.1%
5 | Cn1c(C(F)(F)F)nn(CCNC(=O)CCc2ccccc2)c1=O | 10.7%
6 | CCCC(=O)N1CCC2(CC1)COC2 | 1.58%
7 | CN1CC(c2ccccc2)C2(CCN(C(=O)c3cccn3C)CC2)C1=O (stereo not given) | 3.83%
8 | COCCN1CCC2(CCCN(c3ncc(F)cn3)C2)C1 (stereo not given) | 4.71%
9 | Cc1noc([C@@]23CCO[C@@H]2CCN(C(=O)c2cc(C)[nH]c2C)C3)n1 | 10.4%
10 | CCS(=O)(=O)N1CCOC2(CCCN(c3cccc(C#N)c3)C2)C1 (stereo not given) | 0.341%
11 | CN(C)c1ncc2c(n1)C1(CCN(Cc3cccnc3)C1)COC2 (stereo not given) | 9.05%
12 | CCOC1COC2(CCN(Cc3ccc4c(c3)OCO4)CC2)C1 (stereo not given) | 6.94%
13 | CN(C)CCN1CCCC12CCN(C(=O)c1cnccn1)CC2 | 4.99%
14 | CCC(CC)CN1CCN(CC(=O)Nc2cccc3nsnc23)CC1 | 6.16%
15 | Cc1nc(NCCN2CCCC2=O)cc(C2CN(C(C)C)CCO2)n1 (stereo not given) | 3.88%
16 | CCc1cccc2cc(CNCCOC)c(=O)[nH]c12 | 1.47%
17 | O=C(c1cccnc1)N1Cc2ccccc2OCC1Cn1ccnc1 (stereo not given) | 1.68%
18 | Cc1nccn1[C@@H]1CC[C@@H](NC(=O)CCCn2cncn2)[C@H]1O | 6.17%
19 | CC(=O)N1CCN([C@@H]2CC[C@@H](NC(=O)c3ccc(C)nc3)[C@H]2O)CC1 | -3.08%
20 | CCc1nnc(S(=O)(=O)Cc2cc(Cl)c3c(c2)OCO3)n1C | -46.3%
21 | Cc1cccc(NCc2nc(C)ccc2O)c1 | -3.59%
22 | Cc1ccn(Cc2nc(CC(C)C)no2)c(=O)c1 | 6.21%

Row | Compound | cytotoxicity at 10 µM
23 | CCC(C)(C)NC(=O)c1scnc1Cl | -0.47%
24 | CCc1ccc(C(NC(=O)CN(C)S(C)(=O)=O)C(C)(C)C)o1 (stereo not given) | -1.76%
25 | CNC(=O)NC(=O)C(NCc1ccccc1)c1ccccc1 (stereo not given) | -52.9%
26 | CCNC(=O)NCc1ccc(CN2CCCC(C)C2)cc1 (stereo not given) | -5.03%
27 | CC(SCC(=O)NC(N)=O)c1ccccc1F (stereo not given) | 2.96%
28 | CC(C)C(=O)Nc1ccc(Sc2nncn2C)c(Cl)c1 | -1.18%
29 | NC(=O)CN1CCC(NC(=O)N2CCCC2c2ccncc2)CC1 (stereo not given) | 10.5%
30 | N#CCCN(Cc1ccco1)C(=O)Cc1ccc(-n2cnnn2)cc1 | 3.23%
31 | CN(Cc1nnc(-c2ccco2)o1)Cc1nc2c(s1)CCCC2 | 1.13%
32 | CSCC(C)(O)CNc1ncccc1I (stereo not given) | -2.36%
33 | CN(C)C(CNCc1nc(-c2ccsc2)no1)c1ccco1 (stereo not given) | 10.2%
34 | COc1ccc(C(C)N2CCC(C(=O)N(C)C)CC2)cc1Cl (stereo not given) | -52.5%
35 | COc1ccc(C(=O)Nc2cnn(CC(=O)NC3CCCC3)c2)c(O)c1 | -14.8%
36 | CC(C)c1nnc2n1CC(CNCc1ccncc1)CC2 (stereo not given) | -17.5%
37 | COc1ncccc1CN1Cc2nccn2CC(Cn2cccn2)C1 (stereo not given) | -106%
38 | CCS(=O)(=O)N1CC[C@@H]2[C@H]1CCC(=O)N2CCOC | -104%
39 | CN(C)Cc1nc2c(o1)CN(C(=O)c1ccncc1F)C2 | -114%
40 | O=C(NCC1CC1)[C@H]1C[C@@H]2CCN(Cc3nccs3)C[C@@H]2O1 | -1.7%
41 | CS(=O)(=O)NCc1cc(-c2cc(F)cc(F)c2)nc(N2CC[C@H](O)C2)n1 | -9.58%
42 | N[C@H]1CN(C(=O)Cc2ccc(CO)cc2)C[C@@H]1C1CC1 | -5.68%
43 | Cc1nc(CN2CCCCC2CCc2cccs2)co1 (stereo not given) | -2.36%
44 | Cc1ncoc1C(=O)N1CCOC(CC2CCCCC2)C1 (stereo not given) | -1.33%

Row | Compound | cytotoxicity at 10 µM
45 | CCOc1c(CNC2CSCCSC2)cccc1OC | 10.8%
46 | COCCCN1C(=O)CC[C@H]2CN(c3cc(C(N)=O)ccn3)CC[C@H]21 | 4.12%
47 | CCC(CC)CN(C)Cc1nc(-c2ccccc2NS(C)(=O)=O)oc1C | -7.69%
48 | Cc1nn(C)c2ncnc(N3CCCC(OCc4cccnc4)C3)c12 (stereo not given) | 12.8%
49 | COCCN1CC2(CCCN(C(=O)CCCc3cccs3)C2)CCC1=O (stereo not given) | -8.5%
50 | CCCN1CCC=C(C2c3nc[nH]c3CCN2C(=O)c2ccco2)C1 (stereo not given) | 1.33%
51 | COCCN1CCC2(CCC1=O)CN(c1ccnc(SC)n1)CCN2C (stereo not given) | 2.41%
52 | COc1ccc(N2CCN(CC[C@H](O)c3ccccc3)CC2=O)cc1 | 2.41%
53 | CCCn1cc(-c2cc(-c3cnc(OC)nc3)c(C#N)c(N)n2)c(C)n1 | 2.89%
54 | OC1(CNCc2noc(Cc3ccccc3)n2)CNCCOC1 (stereo not given) | 9.34%
55 | O=C(NCc1sc2ccccc2c1Cl)c1cc2n(n1)CCNC2 | 7.94%
56 | CCOc1ccc(-c2c(-c3ccccc3)ncn2C2CCNC2)cn1 (stereo not given) | -51.9%
57 | CC(=O)NCCNCC1(O)CCCN(CCC2CCCCC2)C1=O (stereo not given) | 6.27%
58 | CN1CC2(CCN(c3nc(N)nc4c3CCNC4)CC2)OC1=O | -5.66%
59 | CCc1nc(C)c(C2CC(=O)Nc3c2c(-c2ccccn2)nn3C)[nH]1 (stereo not given) | -6.37%
60 | CSc1ccc(CCN2CCN([C@H]3CCCC[C@@H]3O)CC2)cc1 | -3.38%
61 | C[C@@H]1CN(c2ccc(C#N)cn2)CC[C@@]1(O)C1CCOCC1 | -1.5%
62 | CC(=O)c1ccccc1-c1nc(CC2CCN(C)CC2)no1 | -17.5%
63 | CN(C)C(=O)NCC(=O)N(C)Cc1cc(-c2ccccc2)no1 | 1.14%
64 | OCC1COCCN(c2ncccc2C(F)(F)F)C1 (stereo not given) | -9.34%
65 | CS(=O)(=O)NCCNc1ncnc2cccc(F)c12 | 3.17%
66 | CNc1ncc(CN(C)c2nc(C3CCCC3)nc3c2cnn3C)cn1 | 24.1%

Row | Compound | cytotoxicity at 10 µM
67 | CN(C)CCNC(=O)c1cc2n(n1)CCN(C(=O)c1ccc[nH]1)C2 | 2.58%
68 | COCCCC1(CO)CCCN(C(=O)c2cnc(C3CC3)nc2)C1 (stereo not given) | -39.7%
69 | O=S1(=O)COCCN1Cc1ccc(Cl)c(F)c1 | -11.6%
70 | COc1cccn(CC(=O)N(C)CCOc2cc(C)cc(C)c2)c1=O | -10.6%
71 | CSc1ncccc1C(=O)N1CCC(c2nc3c(C)cccc3[nH]2)CC1 | -20%
72 | CC(=O)N1CCc2c(nc(-c3ccncc3)nc2N(C)CC(O)CO)C1 (stereo not given) | -13.1%
73 | O=C1CCC(=O)N1c1nn(Cc2c(F)cccc2Cl)cc1Cl | -11.3%
74 | COc1c(C2CCCN2C(=O)c2scnc2C)c(C)nn1C (stereo not given) | -1.49%
75 | Cc1ccc(OCC(=O)N2CCCC(n3nc(C)nc3C)C2)cc1 (stereo not given) | -10.1%
76 | CCn1cnnc1CNC(=O)N1CCN(c2ccccc2Cl)CC1 | -0.502%
77 | c1cc(CN2CCOC(Cn3cccn3)C2)c2c(c1)OCCO2 (stereo not given) | -2.66%
78 | CCc1ccc(CNC(=O)NCc2nnc3n2CCC3)s1 | 2.12%
79 | CC(=O)N(C)CCCc1cc(-c2ccccc2)no1 | -7.16%
80 | CC(NC(=O)NCCCn1cncn1)c1ccc(C#N)cc1 (stereo not given) | -2.6%
81 | COC(=O)NCC(=O)NCc1nn(-c2ccccc2)c2c1CCC2 | -7.72%
82 | CCC(C)(C)NC(=O)Cn1nc(C)nc1-c1cccc(C)c1 | -8.44%
83 | CC(C)Cc1cc(NC(=O)c2ccc[nH]2)n(C)n1 | -6.56%
84 | COc1ccc(CN(C)C(=O)NCc2c(C)cc(C)[nH]c2=O)cc1 | -1.13%
85 | CCN(CC)c1ccc(C(=O)N(C)Cc2c(C)noc2C)cn1 | -5.38%
86 | CNC(=O)c1cccc(NC(=O)Cn2nc(-c3cccs3)oc2=O)c1 | -8.28%
87 | Cc1cc(C)n(CC2CCCN2CCCS(N)(=O)=O)n1 (stereo not given) | -4.1%
88 | CN1CCN(c2cc(CNC(=O)c3ccc(=O)[nH]n3)ccn2)CC1 | -15%

Row | Compound | cytotoxicity at 10 µM
89 | Cc1ccccc1-c1cc(C(=O)N2CCn3c(C)nnc3C2)[nH]n1 | -5.82%
90 | CCOc1ccccc1C(CC(=O)Nc1ccc(C)cn1)NC(C)=O (stereo not given) | -10.7%
91 | Cn1cc(C2CCCN2C(=O)CCCOCc2ccccc2)cn1 (stereo not given) | -10.2%
92 | CC(C)N(CC(N)=O)Cc1csc(Cc2ccccc2)n1 | -2.32%
93 | Cn1cnc2c1CCN(CCCOc1ccc(C#N)cc1)C2 | -12.4%
94 | CCN1CCC(NC(=O)CN2CCc3c(nc(C4CC4)n3C)C2)CC1 | -10.2%
95 | O=C(NCCNc1ncccn1)c1ccc(-c2ccco2)[nH]c1=O | -3.29%
96 | CCN(C(=O)c1ccc(-n2ncc(C#N)c2N)cc1)C1CCCC1 | -13%
97 | Cc1nn(C)c(N(C)C)c1CNC(C)COc1cccc(F)c1 (stereo not given) | -4.96%
98 | COc1ccccc1CN1CCCCC1c1n[nH]cc1-c1cc(C)no1 (stereo not given) | 13.6%
99 | COc1ccc(CNC(C)Cn2cccn2)c(OC)c1OC (stereo not given) | -8.17%
100 | O=C(c1cscn1)N1CCC2(CN(Cc3ccncc3)C2)C1 | 6.82%
101 | COCCNC(=O)[C@H]1CN(Cc2csc(C)n2)C[C@H]2OCC[C@@H]12 | 9.9%
102 | c1cnc(NCc2nnn3c2CN(Cc2cccs2)CCC3)nc1 | 10.1%
103 | COCCN1C[C@@H]2CN(Cc3ccc(C)s3)CCC[C@]2(C(=O)O)C1 | -96.8%
104 | O=C([C@H]1CN(Cc2ccc(F)cc2)C[C@H]2OCC[C@@H]12)N1CCCO1 | 7.77%
105 | c1ccc(OCc2nnc3n2CCN(Cc2ccco2)C3)nc1 | 5.5%
106 | Cc1cccc(C(=O)N2CCC3(CCN(c4cnn(C)c4)C3=O)C2)n1 (stereo not given) | 5.05%
107 | Cc1nc(CO[C@H]2CN(C(=O)c3cnoc3C)[C@@H]3COC[C@H]23)cs1 | -107%
108 | CCS(=O)(=O)NC[C@]12COC[C@H]1CN(Cc1cccnc1)C2 | 5.22%
109 | CCc1cc(NC2CCC(O)CC2)n2nc(C)c(C)c2n1 (stereo not given) | -6.86%
110 | Cc1ccc(CN2C[C@@H]3CC[C@H]2CN(Cc2[nH]cnc2C)C3)o1 | -6.81%
